In data set [1] the test system is Mus musculus. Description: Anticonvulsant activity in mouse assessed as protection against maximal electric shock-induced seizures at 30 mg/kg, ip measured after 4 hrs. Format: functional, organism-based. The method, boiled down:
(§1)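 Mice dosed ip with suspension in 0.5% methylcellulose; maximal electroshock applied at the listed time after dosing. Protection = abolition of hindlimb tonic extension component of seizure; reported as animals protected/animals tested.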

For data set [2], the system named is Vibrio harveyi. Description: Antimutagenic activity against Vibrio harveyi BB7XM assessed as inhibition of NQNO-induced mutagenicity after 48 hrs. Format: functional. The method, boiled down: (§2)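 V. harveyi cultures grown exponentially to A600 0.1 at 30 °C, exposed to test compound for 15 min, then to NQNO, and grown on to A600 0.3–0.4. 5 × 10⁶ cells plated on BOSS agar with neomycin (100, final). Neomycin-resistant colonies counted after 48 h at 30 °C. Result given as % inhibition of NQNO mutagenicity; three independent repeats.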

A short description of data set [3]: in vitro. Conditions: mouse, liver microsomes.
Data set [4] concerns Mus musculus. Description: Anticonvulsant activity in mouse assessed as protection against maximal electric shock-induced seizures at 100 mg/kg, ip measured after 0.5 hrs. The data set is classed as functional, organism-based. The method, boiled down: as §1
In data set [5] the test system is Vibrio harveyi. Description: Mutagenicity in Vibrio harveyi BB7X assessed as number of colonies after 48 hrs (reference value: 15 to 16 no_unit). Format: ADME, organism-based. Conditions: in vivo. The method, boiled down:
(§3)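 Vibrio harveyi mutagenicity test: test compound was added to exponentially growing cultures (A600 = 0.1, 30 °C) and grown to OD600 0.3–0.4. Then 5 × 10^6 cells were plated on BOSS agar with neomycin (final 100 µg/mL) and incubated 48 h at 30 °C. Neomycin-resistant colonies were counted. Triplicate; controls were water, DMSO and NQNO 40 ng/mL.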

In data set [6] the test system is Vibrio harveyi. Description: Mutagenicity in Vibrio harveyi BB7XM assessed as number of colonies after 48 hrs (reference value: 14 no_unit). Conditions: in vivo. The data set is classed as ADME, organism-based. The method, boiled down:
as §3

The test system of data set [7] is Mus musculus. Description: Anticonvulsant activity in mouse assessed as protection against subcutaneous pentylenetetrazol-induced seizures at 100 mg/kg, ip measured after 0.5 hrs. The data set is classed as functional, organism-based. The method, boiled down: (§4)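 Mice dosed ip as 0.5% methylcellulose suspension; pentylenetetrazole 85 mg/kg in 0.9% NaCl injected subcutaneously into posterior midline, animals watched at least 30 min. Protection = no threshold seizure (single clonic spasm episode lasting ≥5 s); scored protected/tested.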

The test system of data set [8] is Mus musculus. Description: Neurotoxicity in mouse at 30 mg/kg, ip after 4 hrs by rotarod test. Format: toxicity, organism-based. As to conditions: in vivo. The method, boiled down: (§5)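 Mice were dosed ip with compound suspended in 0.5% methylcellulose. Rotarod: a 1 in. knurled rod turning at 6 rpm. Neurotoxicity was scored as failure to stay on the rod for at least 1 min in each of three trials. Results are given as the number of animals affected out of the number tested.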
(Falling from the rotarod earlier than controls is read as motor impairment.)

Data set [9] deals with Mus musculus. Description: Neurotoxicity in mouse at 300 mg/kg, ip after 0.5 hrs by rotarod test. The data set is classed as toxicity, organism-based. As to conditions: in vivo. The method, boiled down: as §5
The subject of data set [10] is Vibrio harveyi. Description: Antimutagenic activity against Vibrio harveyi BB7X assessed as inhibition of NQNO-induced mutagenicity after 48 hrs. Format: functional. The method, boiled down: as §2
The subject of data set [11] is Vibrio harveyi. Description: Antimutagenic activity against Vibrio harveyi BB7M assessed as inhibition of NQNO-induced mutagenicity after 48 hrs. The data set is classed as functional. The method, boiled down: as §2
In data set [12] the test system is Mus musculus. Description: Anticonvulsant activity in mouse assessed as protection against subcutaneous pentylenetetrazol-induced seizures at 30 mg/kg, ip measured after 0.5 hrs. Format: functional, organism-based. The method, boiled down: as §4
The subject of data set [13] is Mus musculus. Description: Neurotoxicity in mouse at 30 mg/kg, ip after 0.5 hrs by rotarod test. Format: toxicity, organism-based. As to conditions: in vivo. The method, boiled down:
as §5

For data set [14], the system named is Mus musculus. Description: Anticonvulsant activity in mouse assessed as protection against maximal electric shock-induced seizures at 30 mg/kg, ip measured after 0.5 hrs. The data set is classed as functional, organism-based. The method, boiled down: as §1
The test system of data set [15] is Mus musculus. Description: Anticonvulsant activity in mouse assessed as protection against subcutaneous pentylenetetrazol-induced seizures at 100 mg/kg, ip measured after 4 hrs. Format: functional, organism-based. The method, boiled down: as §4
Data set [16] is described as follows: in vitro. As to conditions: mouse, liver microsomes. This is another data set of the same source. (In general: Liver microsomes are vesicles of endoplasmic reticulum, rich in cytochrome P450 enzymes.)
Data set [17] deals with Vibrio harveyi. Description: Antimutagenic activity against Vibrio harveyi BB7 assessed as inhibition of NQNO-induced mutagenicity after 48 hrs. Format: functional. The method, boiled down:
as §2

Data set [18] concerns Vibrio harveyi. Description: Mutagenicity in Vibrio harveyi BB7M assessed as number of colonies after 48 hrs (reference value: 13 to 14 no_unit). The data set is classed as ADME, organism-based. As to conditions: in vivo. The method, boiled down: as §3
Data set [19] can be described thus: Retention time of the compound in mouse liver microsomes at 20 uM preincubated for 15 mins followed by addition of NADPH-regenerating system measured after 5 to 90 mins by […] analysis. Format: ADME. The method, boiled down: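 Mouse liver microsomes (0.4 mg/mL) with test compound (20 µM) in 100 mM potassium phosphate, pH 7.4, were preincubated 15 min at 37 °C. An NADPH-regenerating system was then added and incubation ran 5–90 min at 37 °C. Levallorphan (20 µM) served as internal standard, and reactions were quenched with perchloric acid. The supernatant was analysed by UPLC/MS. Duplicate incubations.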

The test system of data set [20] is Vibrio harveyi. Description: Mutagenicity in Vibrio harveyi BB7 assessed as number of colonies after 48 hrs (reference value: 13 to 14 no_unit). Conditions: in vivo. The data set is classed as ADME, organism-based. The method, boiled down:
as §3

Data set [21] concerns Mus musculus. Description: Anticonvulsant activity in mouse assessed as protection against subcutaneous pentylenetetrazol-induced seizures at 30 mg/kg, ip measured after 4 hrs. Format: functional, organism-based. The method, boiled down: as §4
The test system of data set [22] is Mus musculus. Description: Neurotoxicity in mouse at 100 mg/kg, ip after 4 hrs by rotarod test. Format: toxicity, organism-based. Conditions: in vivo. The method, boiled down:
as §5

The subject of data set [23] is Mus musculus. Description: Anticonvulsant activity in mouse assessed as protection against subcutaneous pentylenetetrazol-induced seizures at 300 mg/kg, ip measured after 0.5 hrs. Format: functional, organism-based. The method, boiled down: as §4
Data set [24] deals with Mus musculus. Description: Anticonvulsant activity in mouse assessed as protection against maximal electric shock-induced seizures at 300 mg/kg, ip measured after 4 hrs. The data set is classed as functional, organism-based. The method, boiled down:
as §1

Data set [25] concerns Mus musculus. Description: Anticonvulsant activity in mouse assessed as protection against subcutaneous pentylenetetrazol-induced seizures at 300 mg/kg, ip measured after 4 hrs. Format: functional, organism-based. The method, boiled down:
as §4

Data set [26] has as its system Mus musculus. Description: Anticonvulsant activity in mouse assessed as protection against maximal electric shock-induced seizures at 100 mg/kg, ip measured after 4 hrs. Format: functional, organism-based. The method, boiled down:
as §1

The subject of data set [27] is Mus musculus. Description: Anticonvulsant activity in mouse assessed as protection against maximal electric shock-induced seizures at 300 mg/kg, ip measured after 0.5 hrs. The data set is classed as functional, organism-based. The method, boiled down: as §1
For data set [28], the system named is Mus musculus. Description: Neurotoxicity in mouse at 300 mg/kg, ip after 4 hrs by rotarod test. The data set is classed as toxicity, organism-based. As to conditions: in vivo. The method, boiled down:
as §5

In data set [29] the test system is Mus musculus. Description: Anticonvulsant activity in ip dosed mouse assessed as protection against maximal electric shock-induced seizures. Format: functional, organism-based. The method, boiled down: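 Compound suspended in 0.5% methylcellulose and given ip to mice; screening doses 30, 100 and 300 mg/kg, read at 0.25–4 h. Protection was defined as abolition of hindlimb tonic extension.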

Activity calls are given as the source filed them.

A word on the half-life: it is the time in which the quantity being followed falls by half. A lower half-life goes with rapid decline. As a reminder, the microsomal CLint is the capacity of the preparation to metabolise the compound, expressed as a volume cleared per time. Lower therefore signals slow turnover. Consider `Cc1cc(C)c(OCCOCCNC(C)CO)c(C)c1` (configuration not stated), for which the outcome in the data set with Mus musculus [1], with Mus musculus [7], with Mus musculus [12], in the data set with Mus musculus [14], with Mus musculus [15] and in the data set with Mus musculus [21] was inactive. The “inhibition (INH)” value is listed as 43% in the data set on Vibrio harveyi [2], 38% in the data set on Vibrio harveyi [10], 62% in the data set with Vibrio harveyi [11] and 81% in the data set on Vibrio harveyi [17]. The half-life at 20 µM in the data set “in vitro [3]” was found to be 2.27 h. The result in the data set with Mus musculus [4] was Active. The Activity with Vibrio harveyi [5] was 24; with Vibrio harveyi [6], 24; in the data set on Mus musculus [8] it was “Non-toxic”; in the data set with Mus musculus [9] it was “Toxic”; in the data set on Mus musculus [13], “Non-toxic”; in the data set with Vibrio harveyi [18], 19. For the same molecule, the Activity in the data set on Vibrio harveyi [20] is 25; with Mus musculus [22], “Non-toxic”. The microsomal CLint at 20 µM in “in vitro [16]” came out at 13 µL/min/mg. This molecule also gave a Retention_time in [19] of 4.31 min.

On to `Cc1cccc(OCCNCC(O)c2ccccc2)c1C` (configuration not stated), for which the outcome in the data set on Mus musculus [1], in the data set on Mus musculus [23], with Mus musculus [4], with Mus musculus [24], in the data set with Mus musculus [25] and with Mus musculus [7] was inactive. Further, the outcome in the data set with Mus musculus [26], with Mus musculus [27], in the data set on Mus musculus [14], in the data set with Mus musculus [15] and in the data set on Mus musculus [21] was inactive. Moreover, the Activity result in the data set with Mus musculus [8], in the data set on Mus musculus [13] and in the data set on Mus musculus [28] was “Non-toxic” throughout.

`Cc1cccc(C)c1OCC(C)N` (configuration not stated) [MEXILETINE]: in the data set on Mus musculus [29], the EC50 is 20 mg/kg.

The values are drawn from ChEMBL document CHEMBL3774372, “Design, physico-chemical properties and biological evaluation of some new N-[(phenoxy)alkyl]- and N-{2-[2-(phenoxy)ethoxy]ethyl}aminoalkanols as anticonvulsant agents” (Bioorg Med Chem, 2016).
